Results taken from ChEMBL document CHEMBL1147795, “cis-2,5-dicyanopyrrolidine inhibitors of dipeptidyl peptidase IV: synthesis and in vitro, in vivo, and X-ray crystallographic characterization” (J Med Chem, 2006).
The source made the active and inactive calls. No cut-off for these calls is given here.

Tests used:
[1] = biological target: Dipeptidyl peptidase 4 (Homo sapiens, UniProt P27487); test: Inhibition of human recombinant DPP4
[2] = Volume of distribution in Beagle dog; format: ADME, organism-based, Canis lupus familiaris; conditions: in vivo, read-out: Vdss
Outline: (§1)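 Dog and monkey PK: oral dosing at 1 mg kg^-1 in sterile water, intravenous at 1 mg kg^-1 in sterile saline.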

[3] = Half life in Beagle dog at 1 mg/kg, po; format: ADME, organism-based, Canis lupus familiaris; design: dose 1 mg/kg, route oral; conditions: in vivo; outline: as §1
[4] = Tmax in Sprague-Dawley rat; format: ADME, organism-based; conditions: in vivo
Outline: (§2)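 Male Sprague-Dawley rats (200-250 g), jugular vein cannulated. IV bolus 1.0 mg/kg in sterile saline; oral gavage 5.0 mg/kg in 0.5% methylcellulose. Blood sampled 0 to 24 h into lithium heparin, plasma frozen at -70 °C, compound quantified by LC/MS/MS after acetonitrile protein precipitation (standard curve 1.0-2000 ng/mL).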

[5] = system: Cynomolgus monkey; test: Hepatic clearance in cynomolgus monkey; format: ADME, organism-based, Macaca fascicularis, Liver; conditions: in vivo; outline: as §1
[6] = species: Rattus norvegicus; test: Hepatic clearance in Sprague-Dawley rat; format: ADME, organism-based, Liver; conditions: in vivo; outline: as §2
[7] = Bioavailability in Sprague-Dawley rat; format: ADME, organism-based; conditions: in vivo; outline: as §2
[8] = Bioavailability in cynomolgus monkey; format: ADME, organism-based, Macaca fascicularis; conditions: in vivo; outline: as §1
[9] = Half life in Sprague-Dawley rat at 5 mg/kg, po; format: ADME, organism-based; design: dose 5 mg/kg, route oral; conditions: in vivo; outline: as §2
[10] = Percent of unbound ligand in Sprague-Dawley rat plasma; format: ADME, cell-free
[11] = species: Rattus norvegicus; test: Cmax in Sprague-Dawley rat; format: ADME, organism-based; conditions: in vivo; outline: as §2
[12] = Volume of distribution in cynomolgus monkey; format: ADME, organism-based, Macaca fascicularis; conditions: in vivo, read-out: Vdss; outline: as §1
[13] = Percent of unbound ligand in human plasma; format: ADME
[14] = Percent of unbound ligand in Beagle dog plasma; format: ADME, cell-free, Canis lupus familiaris
[15] = Bioavailability in Beagle dog; format: ADME, organism-based, Canis lupus familiaris; conditions: in vivo; outline: as §1
[16] = Percent of unbound ligand in cynomolgus monkey plasma; format: ADME, cell-free, Macaca fascicularis
[17] = Half life in Sprague-Dawley rat at 1 mg/kg, iv; format: ADME, organism-based; design: dose 1 mg/kg, route intravenous; conditions: in vivo; outline: as §2
[18] = species: Canis familiaris; test: Hepatic clearance in Beagle dog; format: ADME, organism-based, Canis lupus familiaris, Liver; conditions: in vivo; outline: as §1
[19] = Volume of distribution in Sprague-Dawley rat; format: ADME, organism-based; conditions: in vivo, read-out: Vdss; outline: as §2
[20] = Tmax in cynomolgus monkey; format: ADME, organism-based, Macaca fascicularis; conditions: in vivo; outline: as §1
[21] = system: Rattus norvegicus; test: Increase in thiocyanate ion in rat plasma at 15 mg/kg, po after 24 hrs; format: ADME, organism-based; design: dose 15 mg/kg, route oral; conditions: in vivo
Outline: (§3)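 Stored plasma from earlier oral dosing (rat 15 mg kg^-1, dog and monkey 3 mg kg^-1) analysed for thiocyanate through 24 h, compared with the t = 0 sample.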

[22] = system: Rhesus monkey; test: Increase in thiocyanate ion in monkey plasma at 3 mg/kg, po after 24 hrs; format: ADME, organism-based; design: dose 3 mg/kg, route oral; conditions: in vivo; outline: as §3
[23] = Half life in Beagle dog at 1 mg/kg, iv; format: ADME, organism-based, Canis lupus familiaris; design: dose 1 mg/kg, route intravenous; conditions: in vivo; outline: as §1
[24] = Tmax in Beagle dog; format: ADME, organism-based, Canis lupus familiaris; conditions: in vivo; outline: as §1
[25] = Half life in cynomolgus monkey at 1 mg/kg, iv; format: ADME, organism-based, Macaca fascicularis; design: dose 1 mg/kg, route intravenous; conditions: in vivo; outline: as §1
[26] = system: Canis familiaris; test: Increase in thiocyanate ion in dog plasma at 3 mg/kg, po after 24 hrs; format: ADME, organism-based, Canis lupus familiaris; design: dose 3 mg/kg, route oral; conditions: in vivo; outline: as §3
[27] = species: Rattus norvegicus; test: AUC (0-infinity) in Sprague-Dawley rat; format: ADME, organism-based, Plasma; design: time infinity; conditions: in vivo; outline: as §2
[28] = Half life in cynomolgus monkey at 1 mg/kg, po; format: ADME, organism-based, Macaca fascicularis; design: dose 1 mg/kg, route oral; conditions: in vivo; outline: as §1
[29] = Solubility in unbuffered water; format: physicochemical
Outline: (§4)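 Solubility of the mono-hydrochloride salt measured in PBS pH 6.5 and in unbuffered water; final pH of the water solution 2.0.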

[30] = Solubility in phosphate buffered saline at pH 6.5; format: physicochemical; outline: as §4
[31] = biological target: Dipeptidyl peptidase 4 (Mus musculus) (UniProt P28843); test: Lowering of glucose level in diabetic KK/H1J mouse at 3 mg/kg, po; format: functional, organism-based; design: dose 3 mg/kg
Outline: (§5)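 Diabetic KK/H1J mice fasted overnight, 10 per group, dosed orally in 0.5% methylcellulose. Glucose given orally at t = 15 min; plasma glucose at t = 45 min.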

[32] = biological target: Dipeptidyl peptidase 4 (Mus musculus) (UniProt P28843); test: Lowering of glucose level in diabetic KK/H1J mouse at 10 mg/kg, po; format: functional, organism-based; design: dose 10 mg/kg; outline: as §5
[33] = biological target: Dipeptidyl peptidase 4 (Mus musculus) (UniProt P28843); test: Increase in plasma GLP1 level in KK mouse at 5 mg/kg, po after 2 hrs; format: functional, organism-based; design: dose 5 mg/kg
Outline: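 Fed KK mice dosed 5 mg kg^-1 orally at t = 0. Blood sampled at intervals over 2 h for plasma GLP-1 and DPP-IV activity.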

[34] = biological target: Dipeptidyl peptidase 4 (Mus musculus) (UniProt P28843); test: Lowering of glucose level in diabetic KK/H1J mouse at 2.5 mg/kg, po; format: functional, organism-based; design: dose 2.5 mg/kg; outline: as §5
[35] = biological target: Dipeptidyl peptidase 4 (Mus musculus) (UniProt P28843); test: Lowering of glucose level in diabetic KK/H1J mouse at 0.3 mg/kg, po; format: functional, organism-based; design: dose 0.3 mg/kg
Outline: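 Overnight-fasted diabetic KK/H1J mice, 10 per group, given compound orally in 0.5% methylcellulose (0.2 mL per mouse), then an oral glucose challenge at t = 15 min. Retro-orbital bleeds were taken at 0, 15 and 45 min for plasma glucose. […] Scored significant or nonsignificant.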

[36] = biological target: Dipeptidyl peptidase 4 (Mus musculus) (UniProt P28843); test: Lowering of glucose level in diabetic KK/H1J mouse at 5 mg/kg, po; format: functional, organism-based; design: dose 5 mg/kg; outline: as §5

Chain of Dipeptidyl peptidase 4 (P27487 whole entry): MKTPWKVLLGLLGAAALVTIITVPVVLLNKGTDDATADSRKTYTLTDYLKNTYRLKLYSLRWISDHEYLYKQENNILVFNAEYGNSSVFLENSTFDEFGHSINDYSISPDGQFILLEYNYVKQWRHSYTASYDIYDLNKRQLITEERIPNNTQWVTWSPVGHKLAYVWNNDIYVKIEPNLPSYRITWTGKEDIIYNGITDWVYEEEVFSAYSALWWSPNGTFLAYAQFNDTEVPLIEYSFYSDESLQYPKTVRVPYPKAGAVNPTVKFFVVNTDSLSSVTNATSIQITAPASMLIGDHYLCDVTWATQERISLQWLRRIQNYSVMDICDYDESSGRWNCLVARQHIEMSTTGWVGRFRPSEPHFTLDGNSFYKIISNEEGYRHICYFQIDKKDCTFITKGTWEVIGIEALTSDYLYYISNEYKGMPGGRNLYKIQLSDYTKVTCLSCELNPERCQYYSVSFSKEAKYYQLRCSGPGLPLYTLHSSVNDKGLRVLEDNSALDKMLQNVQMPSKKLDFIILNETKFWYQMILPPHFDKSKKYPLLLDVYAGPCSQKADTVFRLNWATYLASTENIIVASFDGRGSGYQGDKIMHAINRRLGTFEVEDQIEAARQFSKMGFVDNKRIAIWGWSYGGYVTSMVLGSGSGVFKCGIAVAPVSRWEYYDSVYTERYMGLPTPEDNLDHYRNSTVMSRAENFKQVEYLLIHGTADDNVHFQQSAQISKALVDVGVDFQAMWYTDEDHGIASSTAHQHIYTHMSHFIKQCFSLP
Chain of Dipeptidyl peptidase 4 (Mus musculus) (P28843 whole entry, looked up): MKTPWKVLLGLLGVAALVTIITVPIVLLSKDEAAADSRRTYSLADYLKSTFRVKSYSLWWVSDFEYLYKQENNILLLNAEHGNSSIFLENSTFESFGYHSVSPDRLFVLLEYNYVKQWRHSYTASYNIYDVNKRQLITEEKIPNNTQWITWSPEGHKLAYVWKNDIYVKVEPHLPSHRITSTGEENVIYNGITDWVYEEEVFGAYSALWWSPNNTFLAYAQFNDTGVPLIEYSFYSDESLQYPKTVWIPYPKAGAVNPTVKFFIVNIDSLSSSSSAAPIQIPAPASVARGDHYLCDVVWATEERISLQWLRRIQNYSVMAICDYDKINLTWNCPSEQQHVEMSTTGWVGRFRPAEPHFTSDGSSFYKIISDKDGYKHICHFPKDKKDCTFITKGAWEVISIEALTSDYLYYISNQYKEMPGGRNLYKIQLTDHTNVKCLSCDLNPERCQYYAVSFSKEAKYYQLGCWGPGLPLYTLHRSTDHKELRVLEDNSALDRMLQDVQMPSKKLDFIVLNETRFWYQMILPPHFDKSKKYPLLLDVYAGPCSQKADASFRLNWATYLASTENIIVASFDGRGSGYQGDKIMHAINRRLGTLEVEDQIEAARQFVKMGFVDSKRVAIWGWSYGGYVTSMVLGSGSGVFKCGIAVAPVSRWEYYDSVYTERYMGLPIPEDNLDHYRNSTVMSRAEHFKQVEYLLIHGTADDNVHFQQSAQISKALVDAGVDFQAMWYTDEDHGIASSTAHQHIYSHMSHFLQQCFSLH

CC(C)(C)C(C)(C)NCC(=O)N1[C@H](C#N)CC[C@@H]1C#N
IC50 [1]: > 3 µM

N#C[C@@H]1CC[C@H](C#N)N1C(=O)CNC1(CO)CCCC1 [listing 1 of 2 here]
Vd [2]: 1.3 L/kg | half-life [3]: 318 min | Tmax [4]: ≤ 60 min | CL [5]: 2.52 L/h/kg | CL [6]: 4.2 L/h/kg | bioavailability [7]: 77% | bioavailability [8]: 42% | half-life [9]: 162 min | fraction unbound [10]: 1 | Cmax [11]: Dose-dependent effect | Vd [12]: 1.7 L/kg | fraction unbound [13]: 0.77 | fraction unbound [14]: 1 | bioavailability [15]: 93% | fraction unbound [16]: 0.84 | half-life [17]: 18 min | CL [18]: 1.32 L/h/kg | Vd [19]: 1.4 L/kg | Tmax [20]: ≤ 60 min | Activity [21]: Not Active | Activity [22]: Not Active | half-life [23]: 48 min | Tmax [24]: ≤ 60 min | half-life [25]: 36 min | Activity [26]: Not Active | AUC [27]: Dose-dependent effect | half-life [28]: 144 min

N#C[C@@H]1CC[C@H](c2ccccc2)N1C(=O)CNC1(CO)CCCC1
IC50 [1]: > 30 µM

CC1(NCC(=O)N2[C@H](C#N)CC[C@@H]2C#N)COC(C)(C)OC1
IC50 [1]: > 3 µM

Cl.N#C[C@@H]1CC[C@H](C#N)N1C(=O)CNC1(CO)CCCC1
solubility [29]: 200 mg/mL | solubility [30]: > 76 mg/mL

C#CC1(NCC(=O)N2[C@H](C#N)CC[C@@H]2C#N)CCCCC1
IC50 [1]: > 3 µM

N#C[C@@H]1CC[C@H](C#N)N1C(=O)CNC12CC3CC(CC(O)(C3)C1)C2
CL [6]: 7.8 L/h/kg | bioavailability [7]: 42% | IC50 [1]: 0.074 µM | half-life [9]: 84 min | half-life [17]: 24 min | Vd [19]: 2.7 L/kg | Activity [31]: 45%

CNC(=O)C1(NCC(=O)N2[C@H](C#N)CC[C@@H]2C#N)CCCC1
IC50 [1]: > 3 µM

COC(=O)C1(NCC(=O)N2[C@H](C#N)CC[C@@H]2C#N)CCCC1
IC50 [1]: > 3 µM

CC(C)C(C)(C)NCC(=O)N1[C@H](C#N)CC[C@@H]1C#N
IC50 [1]: > 3 µM

N#C[C@@H]1CC[C@H](C#N)N1C(=O)CNC12CC3CC(CC(C3)C1)C2
CL [6]: 4.8 L/h/kg | half-life [17]: 36 min | Vd [19]: 3.1 L/kg | Activity [31]: 55%

CCOCC1(NCC(=O)N2[C@H](C#N)CC[C@@H]2C#N)CCCC1
IC50 [1]: 0.064 µM | Activity [32]: 79%

CCC(C)(C)NCC(=O)N1[C@H](C#N)CC[C@@H]1C#N
IC50 [1]: > 3 µM

N#C[C@@H]1CC[C@H](C#N)N1C(=O)CNC1(CCO)CCCC1
IC50 [1]: > 3 µM

CC1(NCC(=O)N2[C@H](C#N)CC[C@@H]2C#N)CCSC1 (stereo partly drawn)
IC50 [1]: > 3 µM

N[C@H](C(=O)N1CC(F)(F)C(F)(F)C1)C1CCCCC1
Activity [32]: 57%

COCC1(NCC(=O)N2[C@H](C#N)CC[C@@H]2C#N)CCCC1
CL [6]: 5.88 L/h/kg | bioavailability [7]: 48% | IC50 [1]: 0.084 µM | half-life [9]: 38.4 min | half-life [17]: 12 min | Vd [19]: 1.6 L/kg | Activity [32]: 74%

C[C@H]1CC[C@@H](C#N)N1C(=O)CNC12CC3CC(CC(C3)C1)C2
IC50 [1]: > 30 µM

CCC(C)(C)C1CCC(C)(NCC(=O)N2[C@H](C#N)CC[C@@H]2C#N)C1 (stereo partly drawn)
IC50 [1]: > 3 µM

N#C[C@@H]1CC[C@H](C#N)N1C(=O)CNC1(CO)CCCC1 [listing 2 of 2 here]
Activity [33]: Active | Activity [34]: 59% | Activity [32]: 67% | Activity [35]: 46%

CCC(C)(CC)NCC(=O)N1[C@H](C#N)CC[C@@H]1C#N
IC50 [1]: > 3 µM

CCC1(NCC(=O)N2[C@H](C#N)CC[C@@H]2C#N)CCCCC1
IC50 [1]: > 3 µM

N#C[C@@H]1CC[C@H](C#N)N1C(=O)CNC1(CCCO)CCCCC1
IC50 [1]: > 3 µM

C[C@@H]1CC(C)(NCC(=O)N2[C@H](C#N)CC[C@@H]2C#N)C[C@@H]1C (stereo partly drawn)
IC50 [1]: > 3 µM

N#C[C@@H]1C[C@H](O)CN1C(=O)CNC12CC3CC(CC(C3)C1)C2
IC50 [1]: > 30 µM

CC1(C)CCCC1(C)NCC(=O)N1[C@H](C#N)CC[C@@H]1C#N (stereo partly drawn)
IC50 [1]: > 3 µM

N#C[C@@H]1CC[C@H](C#N)N1C(=O)CNC1(Cc2ccccc2)CCCCC1
IC50 [1]: > 3 µM

N#C[C@@H]1CC[C@H](C#N)N1C(=O)CNC12CC3CC(CC1C3)C2
IC50 [1]: 0.072 µM | Activity [36]: 62%

N#C[C@@H]1CC[C@H](C#N)N1C(=O)CNC12CC3(F)CC(F)(CC(F)(C3)C1)C2
IC50 [1]: > 3 µM

CCCCOCC1(NCC(=O)N2[C@H](C#N)CC[C@@H]2C#N)CCCC1
IC50 [1]: 0.091 µM | Activity [32]: 16%
